Tests used:
CYP1A1 = target: T1, CYP1A1 (Homo sapiens, UniProt P04798); assay: Substrate activity at recombinant human CYP1A1 expressed in baculovirus infected insect cells assessed as parent compound remaining at 1 uM incubated for 60 mins in presence of NADP+-regenerating system by LC-MS analysis; assay type: ADME; details: read-out: Stability
T1 sequence (P04798 whole entry): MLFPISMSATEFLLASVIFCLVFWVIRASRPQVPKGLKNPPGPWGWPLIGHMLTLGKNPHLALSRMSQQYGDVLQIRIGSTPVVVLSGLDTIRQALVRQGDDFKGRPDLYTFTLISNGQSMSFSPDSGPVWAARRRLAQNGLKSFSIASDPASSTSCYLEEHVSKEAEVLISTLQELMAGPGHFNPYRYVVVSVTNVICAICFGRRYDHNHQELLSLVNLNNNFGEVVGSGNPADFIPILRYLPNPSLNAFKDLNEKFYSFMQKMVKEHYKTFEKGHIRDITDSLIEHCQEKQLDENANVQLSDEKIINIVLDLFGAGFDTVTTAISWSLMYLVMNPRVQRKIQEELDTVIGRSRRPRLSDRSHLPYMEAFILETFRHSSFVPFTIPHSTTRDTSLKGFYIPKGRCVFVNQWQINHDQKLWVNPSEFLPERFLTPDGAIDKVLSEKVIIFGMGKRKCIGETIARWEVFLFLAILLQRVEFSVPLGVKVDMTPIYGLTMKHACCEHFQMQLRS
Method in brief: (§1)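 Baculovirus/insect-cell Supersomes, each expressing a single human CYP, at 25 pmol/mL. Compound at 1 μM (0.25% DMSO), 37 °C, 60 min. Reactions run with a NADP+-regenerating cofactor mix or, as negative control, without cofactors and glucose-6-phosphate dehydrogenase. Stopped with ACN containing internal standard. Duplicates; % remaining from absolute amounts.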

mTORC1 = mTORC1 (Homo sapiens, UniProt P42345); assay: Inhibition of mTORC1 in human A2058 cells assessed as reduction in ribosomal protein S6 phosphorylation at Ser235/236 residues incubated for 1 hr by Western blot analysis; assay type: cell-based
Method in brief: (§2)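 In-cell Western assay. A2058 cells (2 × 10^4/well) grown 24 h at 37 °C, 5% CO2, then exposed 1 h to inhibitor or DMSO. Cells fixed in 4% PFA, blocked, and stained for the phospho-protein with α-tubulin as internal standard; infrared fluorescence read-out. Signals normalized to tubulin and to DMSO controls to derive IC50.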

[1] = target: Phosphatidylinositol 4-kinase beta (Homo sapiens, UniProt Q9UBF8); assay: Binding affinity to wild-type human full-length PI4Kbeta (M1 to M828 residues) expressed in mammalian expression system by kinome scan assay
Sequence of Phosphatidylinositol 4-kinase beta (Q9UBF8 whole entry, the tested form may be a part): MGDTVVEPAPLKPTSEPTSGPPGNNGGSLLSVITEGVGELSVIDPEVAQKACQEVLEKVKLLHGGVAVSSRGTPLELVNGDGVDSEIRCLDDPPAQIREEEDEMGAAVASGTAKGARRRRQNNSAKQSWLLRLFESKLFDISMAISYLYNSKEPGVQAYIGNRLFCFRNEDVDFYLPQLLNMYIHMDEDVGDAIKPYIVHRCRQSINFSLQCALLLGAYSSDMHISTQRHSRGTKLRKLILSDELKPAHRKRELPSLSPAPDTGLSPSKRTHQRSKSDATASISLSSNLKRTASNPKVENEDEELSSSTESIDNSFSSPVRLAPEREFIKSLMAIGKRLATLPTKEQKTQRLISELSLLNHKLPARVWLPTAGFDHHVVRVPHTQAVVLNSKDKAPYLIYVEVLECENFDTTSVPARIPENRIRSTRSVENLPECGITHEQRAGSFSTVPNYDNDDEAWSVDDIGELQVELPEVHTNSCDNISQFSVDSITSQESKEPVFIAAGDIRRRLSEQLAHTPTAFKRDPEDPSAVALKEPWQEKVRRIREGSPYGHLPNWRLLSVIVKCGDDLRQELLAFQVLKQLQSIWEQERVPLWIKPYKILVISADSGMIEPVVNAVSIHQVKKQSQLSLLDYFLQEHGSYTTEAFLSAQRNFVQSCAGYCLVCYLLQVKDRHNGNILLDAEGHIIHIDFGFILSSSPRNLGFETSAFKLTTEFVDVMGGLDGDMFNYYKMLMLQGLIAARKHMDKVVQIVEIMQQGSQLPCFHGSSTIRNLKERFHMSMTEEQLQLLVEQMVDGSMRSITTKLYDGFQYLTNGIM
Method in brief: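 Competition binding: compound competes with an immobilized ligand for a DNA-tagged kinase. The 11-point, 3-fold serial dilution starts at 30 μM. Bound kinase is quantified by qPCR of the DNA tag. Kd is fitted to a standard dose–response curve using the Hill equation with slope fixed at −1, and reported as the mean of duplicate experiments.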

CYP1A2 [2] = target: T2, CYP1A2 (Homo sapiens, UniProt P05177); assay: Substrate activity at recombinant human CYP1A2 expressed in baculovirus infected insect cells assessed as parent compound remaining at 1 uM incubated for 60 mins in presence of NADP+-regenerating system by LC-MS analysis; assay type: ADME; details: read-out: Stability; method in brief: as §1
T2 sequence (P05177 whole entry): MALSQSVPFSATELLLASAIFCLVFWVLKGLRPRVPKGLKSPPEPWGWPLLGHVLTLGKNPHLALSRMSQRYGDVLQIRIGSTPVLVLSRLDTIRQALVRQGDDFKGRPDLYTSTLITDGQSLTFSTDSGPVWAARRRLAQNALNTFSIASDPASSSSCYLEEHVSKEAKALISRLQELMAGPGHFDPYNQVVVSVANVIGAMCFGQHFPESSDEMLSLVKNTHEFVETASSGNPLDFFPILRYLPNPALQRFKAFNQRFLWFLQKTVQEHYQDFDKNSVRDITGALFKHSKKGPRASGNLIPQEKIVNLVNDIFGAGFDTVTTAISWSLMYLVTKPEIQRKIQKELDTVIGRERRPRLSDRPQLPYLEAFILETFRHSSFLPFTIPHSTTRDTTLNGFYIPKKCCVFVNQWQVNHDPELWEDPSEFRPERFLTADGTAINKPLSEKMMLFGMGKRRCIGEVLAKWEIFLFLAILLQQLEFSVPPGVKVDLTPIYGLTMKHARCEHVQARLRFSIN

[3] = target: Phosphatidylinositol 3-kinase catalytic subunit type 3 (Homo sapiens, UniProt Q8NEB9); assay: Binding affinity to human wild-type partial length VPS34 (S282 to H879 residues) expressed in mammalian expression system by kinome scan assay
Sequence of Phosphatidylinositol 3-kinase catalytic subunit type 3 (Q8NEB9 whole entry, the tested form may be a part): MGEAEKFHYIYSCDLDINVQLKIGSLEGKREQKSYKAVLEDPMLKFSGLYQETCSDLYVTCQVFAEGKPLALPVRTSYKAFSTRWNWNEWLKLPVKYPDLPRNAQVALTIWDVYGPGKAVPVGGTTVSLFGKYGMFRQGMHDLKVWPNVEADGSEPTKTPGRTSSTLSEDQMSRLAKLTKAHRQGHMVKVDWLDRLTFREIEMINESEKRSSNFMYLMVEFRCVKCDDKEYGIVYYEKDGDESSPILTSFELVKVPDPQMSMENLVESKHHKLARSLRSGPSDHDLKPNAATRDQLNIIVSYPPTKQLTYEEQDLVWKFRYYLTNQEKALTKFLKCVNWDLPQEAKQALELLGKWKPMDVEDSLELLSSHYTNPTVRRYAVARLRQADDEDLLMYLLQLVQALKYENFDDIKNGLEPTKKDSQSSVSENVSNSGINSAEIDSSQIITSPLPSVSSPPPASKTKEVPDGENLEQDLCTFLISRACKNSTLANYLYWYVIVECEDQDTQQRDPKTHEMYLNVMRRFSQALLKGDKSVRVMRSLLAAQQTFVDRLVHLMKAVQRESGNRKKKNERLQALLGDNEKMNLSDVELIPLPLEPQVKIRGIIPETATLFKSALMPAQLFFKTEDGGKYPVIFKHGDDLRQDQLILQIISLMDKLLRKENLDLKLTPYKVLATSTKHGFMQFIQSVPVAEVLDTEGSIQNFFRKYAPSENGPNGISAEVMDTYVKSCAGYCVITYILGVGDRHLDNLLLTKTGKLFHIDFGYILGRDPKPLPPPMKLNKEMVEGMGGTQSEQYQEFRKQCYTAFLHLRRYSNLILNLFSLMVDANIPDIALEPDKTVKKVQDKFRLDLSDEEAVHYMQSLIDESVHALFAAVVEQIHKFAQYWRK
Method in brief: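 DNA-tagged kinases competed against immobilized ligand with an 11-point 3-fold serial dilution starting from 30 μM. Kinase bound measured by qPCR of the DNA tags. Kd from standard dose–response curves with the Hill equation (Hill slope −1); mean of duplicate experiments.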

mTORC2 = mTORC2 (Homo sapiens, UniProt P42345); assay: Inhibition of mTORC2 in human A2058 cells assessed as reduction in PKB phosphorylation at S473 residues incubated for 1 hr by Western blot analysis; assay type: cell-based; method in brief: as §2
CYP1A2 [4] = target: T2, CYP1A2; assay: Substrate activity at recombinant human CYP1A2 expressed in baculovirus infected insect cells assessed as parent compound remaining at 1 uM incubated for 60 mins in absence of NADP+-regenerating system by LC-MS analysis; assay type: ADME; details: read-out: Stability; method in brief: as §1
[5] = target: Serine/threonine-protein kinase mTOR (Homo sapiens, UniProt P42345); assay: Inhibition of alexa fluor 647-labeled kinase tracer 314 binding to recombinant human N-terminal GST-fused mTOR (1360 to 2549 residues) expressed in baculovirus expression system by TR-FRET assay
Method in brief: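 LanthaScreen TR-FRET tracer displacement. GST-fused truncated mTOR (aa 1360–2549) detected with Eu-anti-GST antibody (2 nM). […] Buffer: 50 mM HEPES, 5 mM MgCl2, 1 mM EGTA, 0.01% Pluronic F-127. Ki derived from displacement.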

CYP1A2 [6] = target: T2, CYP1A2; assay: Drug metabolism assessed as recombinant human CYP1A2-mediated compound hydrolysis by measuring parent compound remaining incubated for 60 mins by LC-HRMS analysis; assay type: ADME; details: read-out: Stability
Method in brief: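 Human recombinant CYP1A1 or CYP1A2 Supersomes (25 pmol/mL) incubated with compound at 1 μM (0.25% DMSO) plus NADP+-regenerating cofactors at 37 °C for 60 min. Reaction stopped with ACN containing internal standard. Parent and metabolites expressed as percentage of total peak areas.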

[7] = Stability in human hepatocytes assessed as parent compound remaining at 5 uM after 3 hrs by LC-MS analysis; assay type: ADME, cell-based, Hepatocyte; details: read-out: Stability
Method in brief: (§3)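 Cryopreserved hepatocytes in suspension (200 000 cells/well) in Williams medium E with 2 mM L-glutamine and 25 mM HEPES. Test item at a final 5 μM (0.5% DMSO). Sampled at 0, 15, 60, 90 and 180 min. Precipitated with ACN, then LC–MS. Controls: 7-ethoxycoumarin and hepatocyte-free medium; n = 2.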

[8] = Stability in CD-1 mouse hepatocytes assessed as parent compound remaining at 5 uM after 3 hrs by LC-MS analysis; assay type: ADME, cell-based, Hepatocyte; details: read-out: Stability; method in brief: as §3
[9] = Stability in Beagle dog hepatocytes assessed as parent compound remaining at 5 uM after 3 hrs by LC-MS analysis; assay type: ADME, cell-based, Canis lupus familiaris, Hepatocyte; details: read-out: Stability; method in brief: as §3

remaining at 1 h, 1 µM (CYP1A1) | IC50 (mTORC1) | Kd [1] | remaining at 1 h, 1 µM (CYP1A2 [2]) | Kd [3] | IC50 (mTORC2) | remaining at 1 h, 1 µM (CYP1A2 [4]) | Ki [5] | remaining at 1 h (CYP1A2 [6]) | remaining at 3 h, 5 µM [7] | remaining at 3 h, 5 µM [8] | remaining at 3 h, 5 µM [9] | SMILES
77% | 60 nM | > 30000 nM | 92% | 3200 nM | 94 nM | 91% | 8 nM |  |  |  |  | C[C@@H]1COCCN1c1nc(-c2cnc(N)cn2)nc2c1C[C@@H]1COCCN21
51% | 55 nM | > 30000 nM | 73% | 980 nM | 77 nM | 91% | 2.5 nM | 99.7% | 93.2% | 81.2% | 93% | C[C@@H]1COCCN1c1nc(-c2cnc(N)nc2)nc2c1C[C@@H]1COCCN21
 | 61 nM | > 30000 nM |  | 2100 nM | 133 nM | 94% | 13 nM |  |  |  |  | C[C@@H]1COCCN1c1nc(-c2ccc(N)nc2)nc2c1C[C@@H]1COCCN21

Source: ChEMBL document CHEMBL4321805, “A Conformational Restriction Strategy for the Identification of a Highly Selective Pyrimido-pyrrolo-oxazine mTOR Inhibitor” (J Med Chem, 2019)
